Experimental findings from ChEMBL document CHEMBL1138571, “Design, synthesis and evaluation of tetrahydropyran based COX-1/-2 inhibitors” (Eur J Med Chem, 2009) are described below.

In assay [1] the target is T1, Prostaglandin G/H synthase 1 (Ovis aries) (UniProt P05979).
T1 sequence (whole entry): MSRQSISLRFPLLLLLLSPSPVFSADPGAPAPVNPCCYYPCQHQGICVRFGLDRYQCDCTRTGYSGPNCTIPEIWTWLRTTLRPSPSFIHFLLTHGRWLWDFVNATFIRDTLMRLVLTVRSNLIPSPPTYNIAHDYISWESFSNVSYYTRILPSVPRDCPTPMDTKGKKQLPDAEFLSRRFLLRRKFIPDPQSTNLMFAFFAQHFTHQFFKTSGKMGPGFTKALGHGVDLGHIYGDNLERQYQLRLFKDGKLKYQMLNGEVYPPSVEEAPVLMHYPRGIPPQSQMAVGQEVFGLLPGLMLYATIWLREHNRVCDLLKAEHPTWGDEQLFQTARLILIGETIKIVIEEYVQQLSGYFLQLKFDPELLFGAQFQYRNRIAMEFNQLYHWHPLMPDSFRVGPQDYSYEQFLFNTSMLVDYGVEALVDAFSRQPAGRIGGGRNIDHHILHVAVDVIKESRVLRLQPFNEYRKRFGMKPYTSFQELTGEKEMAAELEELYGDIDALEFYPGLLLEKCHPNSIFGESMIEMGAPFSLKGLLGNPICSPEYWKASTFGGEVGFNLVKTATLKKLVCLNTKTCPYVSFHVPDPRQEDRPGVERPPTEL
In words: Inhibition of ovine COX1 at 10 uM. In a few lines: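 Ovine COX-1 enzyme assay in 96-well format following a standard procedure. Compounds were tested at a single concentration of 10^-5 M, in duplicate. Results are expressed as % inhibition.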

The target of assay [2] is T2, Prostaglandin G/H synthase 2 (Ovis aries, UniProt P79208).
T2 sequence (P79208 whole entry): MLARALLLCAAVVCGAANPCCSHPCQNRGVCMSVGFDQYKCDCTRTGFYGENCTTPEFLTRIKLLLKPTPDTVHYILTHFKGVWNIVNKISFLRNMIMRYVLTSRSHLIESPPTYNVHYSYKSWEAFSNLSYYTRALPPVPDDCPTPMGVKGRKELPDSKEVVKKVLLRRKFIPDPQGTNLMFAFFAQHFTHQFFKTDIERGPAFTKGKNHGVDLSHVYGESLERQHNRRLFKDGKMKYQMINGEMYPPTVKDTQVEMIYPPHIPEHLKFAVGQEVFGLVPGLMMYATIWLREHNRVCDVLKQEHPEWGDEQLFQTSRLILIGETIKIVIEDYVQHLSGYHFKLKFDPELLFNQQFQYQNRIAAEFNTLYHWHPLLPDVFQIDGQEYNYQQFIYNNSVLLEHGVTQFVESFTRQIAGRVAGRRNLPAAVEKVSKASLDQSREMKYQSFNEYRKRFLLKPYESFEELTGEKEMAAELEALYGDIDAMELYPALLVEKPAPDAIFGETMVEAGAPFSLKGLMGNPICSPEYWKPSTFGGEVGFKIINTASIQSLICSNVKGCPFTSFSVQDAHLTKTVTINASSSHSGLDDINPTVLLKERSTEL
Put plainly: Inhibition of ovine COX2.

Assay [3] addresses T3, Prostaglandin G/H synthase 1 (Ovis aries, UniProt P05979).
T3 sequence (P05979 whole entry): T1 sequence (whole entry)
In words: Inhibition of ovine COX1.

SMILES strings stand for the structures. pIC50: −log10 of the molar value. A value given as a limit tells only on which side of the number the result lay.

As a reminder, the inhibition is the percentage by which the read-out fell short of the control. Higher therefore signals strong suppression. As usually defined, the pIC50 is the IC50 on a negative log10 scale, so that one unit is a factor of ten. A low value points to a high IC50. In turn, `C[C@]1(O)C[C@@H](CSC#N)O[C@@H](c2ccc([N+](=O)[O-])cc2)C1` registered an inhibition in assay [1] of 29%. Also, the negative logarithm of the IC50 (pIC50) in assay [2] and in assay [3] was less than 5.00 throughout.
Compound `C[C@]1(O)C[C@@H](CSC#N)O[C@@H](c2ccc(Br)cc2)C1` registered an inhibition in assay [1] of 32%. Besides, the pIC50 in assay [2] and in assay [3] was less than 5.00 throughout.
In the case of `C[C@]1(O)C[C@@H](CSC#N)O[C@@H](c2ccc(F)cc2)C1`, in assay [1], the inhibition worked out at 34%. Moreover, the results for the pIC50 in assay [2] and in assay [3] were 6.00 and less than 5.00, respectively.
Taken in the same sequence, the figures for `CCSC[C@@H]1C[C@](C)(O)C[C@H](c2ccc(Cl)cc2)O1` were 34%, less than 5.00 and less than 5.00.
The compound `CCSC[C@@H]1C[C@](C)(O)C[C@H](c2ccc(Br)cc2)O1` displayed an inhibition in assay [1] of 24%. For the same compound, the pIC50 in assay [2] and in assay [3] was less than 5.00 in each case.
As for `CC(C)Cc1ccc(C(C)C(=O)O)cc1` (configuration not stated), in assay [1], the inhibition came out at 96%.
Compound `CCSC[C@@H]1C[C@](C)(O)C[C@H](c2ccc([N+](=O)[O-])cc2)O1` returned an inhibition in assay [1] of 34%. The pIC50 in assay [2] and in assay [3] was less than 5.00 throughout.
In assay [1], `CCSC[C@@H]1C[C@](C)(O)C[C@H](c2ccc(F)cc2)O1` showed an inhibition of 42%. The pIC50 is more than 6.00 in assay [2] and less than 5.00 in assay [3].
